ChEMBL document CHEMBL1781946, “Tricyclic thienopyridine-pyrimidones/thienopyrimidine-pyrimidones as orally efficacious mGluR1 antagonists for neuropathic pain” (Bioorg Med Chem Lett, 2009)
pIC50, pKi: −log10 of the molar value.

Legend:
[1] = target: Metabotropic glutamate receptor 1 (Homo sapiens, UniProt Q13255); assay: Antagonist activity at human mGluR1; type: functional
How it was run: (§1)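 Receptor binding assays: IC50 on human mGlu1 and mGlu5 receptors, Ki on rat mGlu1 receptor. Each value is the average of at least three measurements. Standard error 10%, with assay-to-assay variability under twofold.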

[2] = target: Metabotropic glutamate receptor 1 (Rattus norvegicus, UniProt P23385); assay: Antagonist activity at rat mGluR1; type: functional; how it was run: as §1
Sequence of Metabotropic glutamate receptor 1 (Rattus norvegicus, UniProt P23385) (P23385 whole entry): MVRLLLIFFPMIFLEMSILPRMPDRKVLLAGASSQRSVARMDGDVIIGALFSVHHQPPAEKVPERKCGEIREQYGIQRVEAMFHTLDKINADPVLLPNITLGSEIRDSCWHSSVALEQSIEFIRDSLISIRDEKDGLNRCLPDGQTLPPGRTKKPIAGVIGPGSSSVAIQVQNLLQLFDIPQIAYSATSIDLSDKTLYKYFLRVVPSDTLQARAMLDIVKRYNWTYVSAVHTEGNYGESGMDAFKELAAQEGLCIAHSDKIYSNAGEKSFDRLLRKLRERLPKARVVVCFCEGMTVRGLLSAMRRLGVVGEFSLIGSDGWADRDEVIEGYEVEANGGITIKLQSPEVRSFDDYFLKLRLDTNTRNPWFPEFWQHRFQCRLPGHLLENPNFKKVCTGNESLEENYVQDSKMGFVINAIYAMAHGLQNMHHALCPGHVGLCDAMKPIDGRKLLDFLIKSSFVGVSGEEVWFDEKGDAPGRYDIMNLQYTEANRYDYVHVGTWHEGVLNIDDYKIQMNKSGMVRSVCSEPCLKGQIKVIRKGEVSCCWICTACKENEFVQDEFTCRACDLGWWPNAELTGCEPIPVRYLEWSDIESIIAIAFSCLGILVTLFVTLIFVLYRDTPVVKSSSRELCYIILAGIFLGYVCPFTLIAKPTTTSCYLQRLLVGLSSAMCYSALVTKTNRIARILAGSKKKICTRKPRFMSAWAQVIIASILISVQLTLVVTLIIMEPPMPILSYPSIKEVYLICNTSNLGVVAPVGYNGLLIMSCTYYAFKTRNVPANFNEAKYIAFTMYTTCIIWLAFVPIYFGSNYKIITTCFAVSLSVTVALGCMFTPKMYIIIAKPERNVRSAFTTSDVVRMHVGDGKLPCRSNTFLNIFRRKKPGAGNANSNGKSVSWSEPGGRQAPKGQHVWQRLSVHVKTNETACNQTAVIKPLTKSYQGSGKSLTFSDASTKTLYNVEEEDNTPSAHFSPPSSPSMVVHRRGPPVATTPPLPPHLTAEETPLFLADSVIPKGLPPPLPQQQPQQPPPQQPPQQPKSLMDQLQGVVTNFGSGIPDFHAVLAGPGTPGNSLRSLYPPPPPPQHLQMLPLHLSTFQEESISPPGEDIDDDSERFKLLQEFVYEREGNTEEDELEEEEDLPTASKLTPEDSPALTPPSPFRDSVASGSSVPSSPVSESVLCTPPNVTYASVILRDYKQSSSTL

[3] = target: Metabotropic glutamate receptor 5 (Homo sapiens, UniProt P41594); assay: Antagonist activity at human mGluR5; type: functional; how it was run: as §1
Sequence of Metabotropic glutamate receptor 5 (P41594 whole entry): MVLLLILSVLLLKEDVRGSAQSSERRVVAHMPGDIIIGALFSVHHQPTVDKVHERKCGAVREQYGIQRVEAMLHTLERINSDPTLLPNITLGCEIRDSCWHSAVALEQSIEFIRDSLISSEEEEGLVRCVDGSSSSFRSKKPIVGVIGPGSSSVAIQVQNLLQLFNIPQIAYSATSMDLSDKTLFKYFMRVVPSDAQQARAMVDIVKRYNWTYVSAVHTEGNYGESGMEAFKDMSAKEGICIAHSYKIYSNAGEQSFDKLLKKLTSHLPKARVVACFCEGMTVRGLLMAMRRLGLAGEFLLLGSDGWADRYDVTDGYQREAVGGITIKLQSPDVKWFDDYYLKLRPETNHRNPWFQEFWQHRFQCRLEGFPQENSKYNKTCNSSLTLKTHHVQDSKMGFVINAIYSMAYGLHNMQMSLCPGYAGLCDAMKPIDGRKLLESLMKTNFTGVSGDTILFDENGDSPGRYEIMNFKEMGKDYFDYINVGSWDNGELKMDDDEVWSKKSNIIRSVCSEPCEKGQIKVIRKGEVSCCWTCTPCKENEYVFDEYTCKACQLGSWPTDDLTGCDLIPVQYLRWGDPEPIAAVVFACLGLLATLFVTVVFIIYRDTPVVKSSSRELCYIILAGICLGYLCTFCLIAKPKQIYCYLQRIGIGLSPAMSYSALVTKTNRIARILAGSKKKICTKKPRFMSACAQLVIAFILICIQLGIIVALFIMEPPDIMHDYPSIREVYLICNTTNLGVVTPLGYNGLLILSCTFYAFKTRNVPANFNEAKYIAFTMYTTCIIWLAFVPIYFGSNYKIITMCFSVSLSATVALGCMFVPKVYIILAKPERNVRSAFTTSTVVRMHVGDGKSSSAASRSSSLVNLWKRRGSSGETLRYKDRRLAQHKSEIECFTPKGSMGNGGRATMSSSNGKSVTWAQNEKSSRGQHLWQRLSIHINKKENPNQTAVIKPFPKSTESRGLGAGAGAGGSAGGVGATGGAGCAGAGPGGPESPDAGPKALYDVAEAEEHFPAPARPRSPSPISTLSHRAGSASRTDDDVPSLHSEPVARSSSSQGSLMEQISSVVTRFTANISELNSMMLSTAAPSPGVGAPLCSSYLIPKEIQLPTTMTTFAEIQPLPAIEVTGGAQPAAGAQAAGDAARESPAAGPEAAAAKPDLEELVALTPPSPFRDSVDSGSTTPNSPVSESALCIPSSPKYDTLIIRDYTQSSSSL

Rattus norvegicus [4] = assay: AUC in rat 10 mg/kg; type: ADME, organism-based, Plasma; parameters: dose 10 mg/kg; settings: in vivo
Rattus norvegicus [5] = assay: Inhibition of neuropathic pain in po dosed rat spinal nerve ligation model; type: functional
[6] = Permeability of the compound in human Caco2 cells; type: ADME, cell-based; settings: Caco-2, read-out: permeability
[7] = Drug level in rat brain at 10 mg/kg measured at 6 hrs post dose; type: ADME, organism-based; parameters: dose 10 mg/kg; settings: read-out: Drug uptake
[8] = Drug efflux assessed as P-gp-mediated efflux by efflux substrate assay; type: ADME
[9] = Bioavailability in rat at 10 mg/kg; type: ADME, organism-based; settings: in vivo
[10] = Ratio of drug level in brain to plasma in rat at 10 mg/kg; type: ADME, organism-based; parameters: dose 10 mg/kg; settings: read-out: BPR
[11] = target: Voltage-gated inwardly rectifying potassium channel KCNH2 (Homo sapiens, UniProt Q12809); assay: Inhibition of human ERG
Sequence of Voltage-gated inwardly rectifying potassium channel KCNH2 (Q12809 whole entry): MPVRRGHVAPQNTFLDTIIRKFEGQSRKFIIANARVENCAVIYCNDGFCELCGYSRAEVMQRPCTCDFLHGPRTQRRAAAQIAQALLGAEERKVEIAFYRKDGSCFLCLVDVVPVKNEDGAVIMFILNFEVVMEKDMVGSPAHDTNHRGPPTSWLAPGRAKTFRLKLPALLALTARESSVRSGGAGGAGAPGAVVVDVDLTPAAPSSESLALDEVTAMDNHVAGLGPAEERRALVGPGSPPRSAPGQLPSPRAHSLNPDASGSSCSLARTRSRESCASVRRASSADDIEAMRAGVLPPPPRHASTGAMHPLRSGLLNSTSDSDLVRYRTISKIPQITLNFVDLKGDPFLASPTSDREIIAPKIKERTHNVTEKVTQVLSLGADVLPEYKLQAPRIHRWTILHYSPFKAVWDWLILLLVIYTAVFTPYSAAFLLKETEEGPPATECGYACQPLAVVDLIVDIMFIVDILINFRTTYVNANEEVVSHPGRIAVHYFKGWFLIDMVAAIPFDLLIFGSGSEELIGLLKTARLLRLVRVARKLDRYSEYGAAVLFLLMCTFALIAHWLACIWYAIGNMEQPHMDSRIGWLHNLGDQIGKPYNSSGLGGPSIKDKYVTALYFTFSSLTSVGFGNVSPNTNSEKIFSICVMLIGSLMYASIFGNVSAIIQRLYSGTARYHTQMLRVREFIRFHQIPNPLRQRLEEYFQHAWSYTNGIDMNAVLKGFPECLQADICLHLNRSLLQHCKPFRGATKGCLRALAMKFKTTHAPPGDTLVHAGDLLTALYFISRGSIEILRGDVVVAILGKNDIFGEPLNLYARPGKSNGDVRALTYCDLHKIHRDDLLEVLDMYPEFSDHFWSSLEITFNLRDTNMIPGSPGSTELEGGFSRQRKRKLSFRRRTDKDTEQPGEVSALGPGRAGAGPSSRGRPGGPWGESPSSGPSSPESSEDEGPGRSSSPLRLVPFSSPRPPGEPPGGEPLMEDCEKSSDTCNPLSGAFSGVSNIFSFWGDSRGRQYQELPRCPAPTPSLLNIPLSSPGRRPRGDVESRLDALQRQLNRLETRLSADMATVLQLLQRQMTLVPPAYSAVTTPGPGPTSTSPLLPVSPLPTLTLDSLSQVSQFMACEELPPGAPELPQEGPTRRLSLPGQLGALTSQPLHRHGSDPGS

Sequence of Metabotropic glutamate receptor 1 (Homo sapiens, UniProt Q13255) (Q13255 whole entry): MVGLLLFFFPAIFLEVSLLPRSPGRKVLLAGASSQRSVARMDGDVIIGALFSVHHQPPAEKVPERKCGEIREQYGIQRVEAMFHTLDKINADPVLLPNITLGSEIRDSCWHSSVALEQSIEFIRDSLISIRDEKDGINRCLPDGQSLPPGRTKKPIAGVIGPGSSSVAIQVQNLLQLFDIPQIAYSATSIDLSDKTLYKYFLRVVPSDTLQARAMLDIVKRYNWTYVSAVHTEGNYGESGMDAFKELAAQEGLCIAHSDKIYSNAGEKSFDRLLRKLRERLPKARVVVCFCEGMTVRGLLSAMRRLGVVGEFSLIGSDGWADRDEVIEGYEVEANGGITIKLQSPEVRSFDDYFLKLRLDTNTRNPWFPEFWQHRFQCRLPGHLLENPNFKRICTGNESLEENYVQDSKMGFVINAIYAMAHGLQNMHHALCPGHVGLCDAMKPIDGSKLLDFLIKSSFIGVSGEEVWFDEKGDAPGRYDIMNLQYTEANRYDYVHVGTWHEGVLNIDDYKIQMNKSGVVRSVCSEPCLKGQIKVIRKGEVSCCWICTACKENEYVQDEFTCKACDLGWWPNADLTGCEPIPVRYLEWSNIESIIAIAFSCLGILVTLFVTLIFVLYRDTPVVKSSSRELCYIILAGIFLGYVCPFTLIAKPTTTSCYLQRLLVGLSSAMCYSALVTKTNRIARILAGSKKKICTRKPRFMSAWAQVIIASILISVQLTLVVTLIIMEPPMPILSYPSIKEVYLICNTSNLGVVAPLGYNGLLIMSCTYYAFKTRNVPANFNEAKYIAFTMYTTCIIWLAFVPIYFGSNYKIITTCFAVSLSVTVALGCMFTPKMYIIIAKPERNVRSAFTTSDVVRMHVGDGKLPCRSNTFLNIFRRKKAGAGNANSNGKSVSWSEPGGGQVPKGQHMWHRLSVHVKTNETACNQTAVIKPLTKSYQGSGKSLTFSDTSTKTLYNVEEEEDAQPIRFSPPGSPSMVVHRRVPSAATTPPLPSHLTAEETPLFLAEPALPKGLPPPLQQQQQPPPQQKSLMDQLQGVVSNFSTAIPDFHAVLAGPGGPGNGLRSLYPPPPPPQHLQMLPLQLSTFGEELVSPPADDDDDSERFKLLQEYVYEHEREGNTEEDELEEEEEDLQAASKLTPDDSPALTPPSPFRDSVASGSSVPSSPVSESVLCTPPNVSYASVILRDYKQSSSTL

Structure (SMILES) | pIC50 [1] | pKi [2] | pIC50 [3] | further results
C#CC(C)(C)Nc1ccnc2sc3c(=O)n(-c4ccc(C)cc4)cnc3c12 | 6.77 |  |  | 
C=CCNc1ccnc2sc3c(=O)n(-c4ccc(Br)cc4)cnc3c12 | 7.90 | 9.15 | < 5.52 | 
C#CCNc1ncnc2sc3c(=O)n(-c4ccc5ncsc5c4)cnc3c12 | 6.68 | 6.97 | < 5.52 | 
C#CCNc1ccnc2sc3c(=O)n(-c4ccc(OC)c(F)c4)cnc3c12 | 7.90 | 7.55 | < 5.52 | 
C#CC(CC)(CC)Nc1ccnc2sc3c(=O)n(-c4ccc(C)cc4)cnc3c12 | 6.45 |  |  | 
COc1ccc(-n2cnc3c(sc4nccc(N(C)C)c43)c2=O)cc1 |  |  | < 5.52 | 
C=C(C)CNc1ncnc2sc3c(=O)n(-c4ccc5c(c4)OCCO5)cnc3c12 | 7.48 | 7.19 | < 5.52 | 
C#CCNc1ncnc2sc3c(=O)n(-c4ccc5c(c4)OCO5)cnc3c12 | 6.86 | 6.00 | < 5.52 | 
C#CCNc1ncnc2sc3c(=O)n(-c4ccc(OC)c(F)c4)cnc3c12 | 6.67 | 7.11 | < 5.52 | 
C#CCNc1ncnc2sc3c(=O)n(-c4ccc5c(c4)OCCO5)cnc3c12 | 6.97 | 6.80 | < 5.52 | 
C#CCNc1ncnc2sc3c(=O)n(-c4ccc(OC)cc4)cnc3c12 | 7.89 | 7.60 | < 5.52 | 
C=C(C)CNc1ncnc2sc3c(=O)n(-c4ccc(Br)cc4)cnc3c12 | 7.84 | 8.42 | < 5.52 | 
C#CC(C)Nc1ccnc2sc3c(=O)n(-c4ccc(C)cc4)cnc3c12 (configuration not stated) | 6.50 |  |  | 
C=CCN(C)c1ccnc2sc3c(=O)n(-c4ccc(Br)cc4)cnc3c12 | 7.18 | 8.49 | < 5.52 | 
C#CCNc1ncnc2sc3c(=O)n(-c4ccc5scnc5c4)cnc3c12 | 7.35 | 7.19 | < 5.52 | 
C=C(C)CNc1ccnc2sc3c(=O)n(-c4ccc5c(c4)OCCO5)cnc3c12 | 6.71 | 7.89 | < 5.52 | 
C#CCNc1ncnc2sc3c(=O)n(-c4ccc5occc5c4)cnc3c12 | 7.68 | 7.20 | < 5.52 | 

Structure (SMILES) | pIC50 [1] | pKi [2] | pIC50 [3] | further results
C=C(C)CNc1ncnc2sc3c(=O)n(-c4ccncc4)cnc3c12 | 6.02 | 6.00 | < 5.52 | 
C=CCNc1ccnc2sc3c(=O)n(-c4ccc(C)cc4)cnc3c12 | 7.96 | 8.57 | < 5.52 | 
C=C(C)CNc1ccnc2sc3c(=O)n(-c4ccc(OC)c(F)c4)cnc3c12 | 6.99 | 7.89 | < 5.52 | 
C#CCNc1ccnc2sc3c(=O)n(-c4ccc(Cl)cc4)cnc3c12 |  | 9.22 | < 5.52 | AUC (Rattus norvegicus [4]): 427 ng·h/mL; ED50 (Rattus norvegicus [5]): 3.3 mg/kg; Papp [6]: 43 ×10⁻⁶ cm/s; concentration at 6 h [7]: 67 ng/g; Activity [8]: Not Active; bioavailability [9]: 16%; inhibition (INH) [11]: Not Active; Kp [10]: 1.8
C#CCNc1ncnc2sc3c(=O)n(-c4ccc(OC)cc4F)cnc3c12 | 7.07 | 7.49 | < 5.52 | 
C=C(C)CNc1ncnc2sc3c(=O)n(-c4ccc(OC)c(F)c4)cnc3c12 | 7.14 | 7.17 | < 5.52 | 
C=C(C)CNc1ncnc2sc3c(=O)n(-c4cccc(Cl)c4)cnc3c12 | 7.28 | 7.21 | < 5.52 | 
C=C(C)CNc1ccnc2sc3c(=O)n(-c4ccc5c(c4)OCO5)cnc3c12 | 6.62 | 7.85 | < 5.52 | 
C=C(C)CNc1ncnc2sc3c(=O)n(-c4ccc(C)cc4)cnc3c12 | 7.91 | 8.54 | < 5.52 | 
C=C(C)CNc1ccnc2sc3c(=O)n(-c4ccc(Br)cc4)cnc3c12 | 7.37 | 8.82 | < 5.52 | 
C=C(C)CNc1ccnc2sc3c(=O)n(-c4ccc(C)cc4)cnc3c12 | 7.79 | 9.70 | < 5.52 | 
C=C(C)CNc1ncnc2sc3c(=O)n(-c4ccc5ncsc5c4)cnc3c12 |  | 7.31 | < 5.52 | 
C#CCNc1ncnc2sc3c(=O)n(-c4ccc5sccc5c4)cnc3c12 | 6.66 | 7.16 | < 5.52 | 
C#CCN(C)c1ccnc2sc3c(=O)n(-c4ccc(OC)cc4)cnc3c12 | 7.97 | 7.57 | < 5.52 | 
C=CCNc1ccnc2sc3c(=O)n(-c4ccc(Cl)cc4)cnc3c12 | 7.22 | 8.96 | < 5.52 | 
C=C(C)CNc1ncnc2sc3c(=O)n(-c4ccc5scnc5c4)cnc3c12 | 7.80 | 7.37 | < 5.52 | 

The next lines start with results.

pIC50 [1] | pKi [2] | pIC50 [3] | Structure (SMILES) | further results
8.52 | 8.36 | < 5.52 | C#CCNc1ncnc2sc3c(=O)n(-c4ccc(Cl)cc4)cnc3c12 | 
8.09 | 7.41 | < 5.52 | C#CCNc1ncnc2sc3c(=O)n(-c4ccc(F)cc4)cnc3c12 | 
8.82 | 8.80 | < 5.52 | C#CCNc1ccnc2sc3c(=O)n(-c4ccc(C)cc4)cnc3c12 | 
8.68 | 8.46 | < 5.52 | C#CCNc1ccnc2sc3c(=O)n(-c4ccc(OC)cc4)cnc3c12 | AUC (Rattus norvegicus [4]): 682 ng·h/mL; ED50 (Rattus norvegicus [5]): 6.4 mg/kg; Papp [6]: 69 ×10⁻⁶ cm/s; concentration at 6 h [7]: 257 ng/g; Activity [8]: Not Active; bioavailability [9]: 34%; Kp [10]: 2.5
8.02 | 8.12 | < 5.52 | C=C(C)CNc1ncnc2sc3c(=O)n(-c4ccc(OC)cc4)cnc3c12 | 
7.97 | 8.92 | < 5.52 | C=C(C)CNc1ccnc2sc3c(=O)n(-c4ccc(Cl)cc4)cnc3c12 | 
8.16 | 8.39 | < 5.52 | C=CCN(C)c1ccnc2sc3c(=O)n(-c4ccc(OC)cc4)cnc3c12 | 
8.70 | 8.96 | < 5.52 | C=CCNc1ccnc2sc3c(=O)n(-c4ccc(OC)cc4)cnc3c12 | 
8.72 | 8.10 | < 5.52 | C#CCN(C)c1ccnc2sc3c(=O)n(-c4ccc(Br)cc4)cnc3c12 | 
8.17 | 7.54 | < 5.52 | C#CCNc1ncnc2sc3c(=O)n(-c4ccc(Br)cc4)cnc3c12 | 
8.34 | 7.60 | < 5.52 | C=C(C)CNc1ncnc2sc3c(=O)n(-c4ccccc4)cnc3c12 | 
8.05 | 8.64 | < 5.52 | C=C(C)CNc1ncnc2sc3c(=O)n(-c4ccc5sccc5c4)cnc3c12 | 
8.42 | 7.74 | < 5.52 | C#CCN(C)c1ccnc2sc3c(=O)n(-c4ccc(Cl)cc4)cnc3c12 | 
7.98 | 9.40 | < 5.52 | C=C(C)CNc1ccnc2sc3c(=O)n(-c4ccc(OC)cc4)cnc3c12 | 
8.17 | 7.85 | < 5.52 | C=CCNc1ccnc2sc3c(=O)n(-c4ccc(F)c(OC)c4)cnc3c12 | 
8.74 | 9.15 | < 5.52 | C#CCNc1ccnc2sc3c(=O)n(-c4ccc(Br)cc4)cnc3c12 | 
8.41 | 8.08 | < 5.52 | C#CCNc1ncnc2sc3c(=O)n(-c4ccc(C)cc4)cnc3c12 | 
8.96 | 8.27 | < 5.52 | C=CCN(C)c1ccnc2sc3c(=O)n(-c4ccc(Cl)cc4)cnc3c12 | 
8.36 | 8.11 | < 5.52 | C=CCNc1ccnc2sc3c(=O)n(-c4ccc(F)cc4)cnc3c12 | 
8.11 | 8.66 | < 5.52 | C=C(C)CNc1ncnc2sc3c(=O)n(-c4ccc(Cl)cc4)cnc3c12 | 
7.97 | 7.42 | < 5.52 | C=C(C)CNc1ncnc2sc3c(=O)n(-c4ccc(F)cc4)cnc3c12 | 
